Laboratory results published in ChEMBL document CHEMBL1137307, “Further studies on imidazo[4,5-b]pyridine AT1 angiotensin II receptor antagonists. Effects of the transformation of the 4-phenylquinoline backbone into 4-phenylisoquinolinone or 1-phenylindene scaffolds” (J Med Chem, 2006).
Values belong to the compound of their own block, whether it stands above or below them.

Experiments:
[1] = molecular target: T1, Angiotensin II receptor (AT-1) type-1 (Rattus norvegicus, UniProt P29089+P25095); assay: Displacement of [125I]Sar1,Ile8-Ang2 from AT1 receptor in rat hepatic membrane; type: cell membranes, Liver
T1 sequence (P29089 whole entry): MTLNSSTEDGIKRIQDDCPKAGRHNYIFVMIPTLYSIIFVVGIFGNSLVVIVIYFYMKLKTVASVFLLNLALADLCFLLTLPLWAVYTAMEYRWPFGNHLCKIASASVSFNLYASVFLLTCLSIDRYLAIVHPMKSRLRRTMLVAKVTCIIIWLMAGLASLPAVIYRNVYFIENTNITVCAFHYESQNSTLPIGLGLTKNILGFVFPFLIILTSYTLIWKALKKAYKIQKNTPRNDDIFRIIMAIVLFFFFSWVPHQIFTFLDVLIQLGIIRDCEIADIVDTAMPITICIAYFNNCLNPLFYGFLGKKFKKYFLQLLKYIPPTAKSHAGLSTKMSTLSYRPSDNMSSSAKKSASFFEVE
T1 sequence (P25095 whole entry): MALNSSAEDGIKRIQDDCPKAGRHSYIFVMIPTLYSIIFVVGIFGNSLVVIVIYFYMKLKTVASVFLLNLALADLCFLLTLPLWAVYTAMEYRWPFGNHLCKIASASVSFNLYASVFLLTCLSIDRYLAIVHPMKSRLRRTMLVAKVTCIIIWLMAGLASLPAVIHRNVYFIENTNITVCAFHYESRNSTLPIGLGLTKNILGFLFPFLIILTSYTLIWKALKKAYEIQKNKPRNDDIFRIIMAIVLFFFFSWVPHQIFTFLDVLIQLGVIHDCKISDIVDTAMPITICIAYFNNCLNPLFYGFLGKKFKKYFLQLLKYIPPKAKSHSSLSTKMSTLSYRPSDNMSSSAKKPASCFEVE
How it was run: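 Rat liver membranes from male Wistar rats, prepared by differential centrifugation (750g, then 50 000g), 25 µg protein per well in 50 mM Tris-HCl, 100 mM NaCl, 10 mM MgCl₂, 1 mM EDTA, bacitracin, PMSF, 0.1% BSA, pH 7.4. Nonspecific binding defined with 1 µM Ang II. Filtration read-out. IC50 given as mean ± SEM of three determinations.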

[2] = AUC in Sprague-Dawley rat at 3 mg/kg, iv; type: ADME, organism-based; design: dose 3 mg/kg, route intravenous; conditions: plasma
How it was run: (§1)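 Fasted Sprague-Dawley rats, 250-300 g, dosed orally or by tail-vein injection. Blood sampled at selected times and plasma analysed by HPLC. t1/2 (terminal), AUC, observed Cmax and tmax calculated from plasma concentration-time data.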

[3] = Terminal half life in Sprague-Dawley rat at 3 mg/kg, iv; type: ADME, organism-based; design: dose 3 mg/kg, route intravenous; conditions: in vivo, read-out: beta t1/2 (converted); how it was run: as §1
[4] = molecular target: T2, Type-1 angiotensin II receptor (Oryctolagus cuniculus, UniProt P34976); assay: Antagonist activity against AT1 receptor assessed as inhibition of Ang2-induced rabbit aortic strip contraction; type: functional
T2 sequence (P34976 whole entry): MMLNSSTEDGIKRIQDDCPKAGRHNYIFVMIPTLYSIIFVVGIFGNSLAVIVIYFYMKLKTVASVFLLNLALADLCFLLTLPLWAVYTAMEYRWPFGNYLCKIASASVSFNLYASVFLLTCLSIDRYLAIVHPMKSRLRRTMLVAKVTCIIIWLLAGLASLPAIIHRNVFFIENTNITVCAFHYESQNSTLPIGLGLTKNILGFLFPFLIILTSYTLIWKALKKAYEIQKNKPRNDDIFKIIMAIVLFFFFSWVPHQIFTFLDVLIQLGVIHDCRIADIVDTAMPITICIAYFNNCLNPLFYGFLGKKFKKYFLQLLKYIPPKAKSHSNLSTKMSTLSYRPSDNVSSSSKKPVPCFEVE
How it was run: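 Rabbit aortic strips equilibrated 1 h, washed every 10 min. An Ang II cumulative curve was run, then 30 min washout. Antagonist or vehicle applied for 60 min before a submaximal (70-80%) Ang II challenge, 5 nM in controls. One antagonist concentration per tissue. Response read as % inhibition of contraction; IC50 derived from the regression line.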

[5] = Apparent permeability from apical to basolateral side of Caco-2 cell; type: ADME, cell-based; conditions: human
How it was run: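 Caco-2 cells grown in DMEM with 10% FBS on polycarbonate supports, 15-21 days at 37 °C. Compound dosed apically at 10-100 µM final in HBSS with 1% DMSO, at 37 °C, apical-to-basolateral direction. Monolayer integrity checked by [¹⁴C]mannitol permeability. Transported compound measured by HPLC-MS; Papp calculated by equation.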

[6] = AUC in Sprague-Dawley rat at 30 mg/kg, po; type: ADME, organism-based; design: dose 30 mg/kg, route oral; conditions: plasma
How it was run: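 Fasted Sprague-Dawley rats (250-300 g) given compound orally; blood sampled at selected times after dosing, plasma analysed by HPLC, and area under the plasma concentration-time curve calculated.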

[7] = Terminal half life in Sprague-Dawley rat at 30 mg/kg, po; type: ADME, organism-based; design: dose 30 mg/kg, route oral; conditions: in vivo, read-out: beta t1/2 (converted); how it was run: as §1
[8] = Cmax in Sprague-Dawley rat at 30 mg/kg, po; type: ADME, organism-based; design: dose 30 mg/kg, route oral; conditions: in vivo; how it was run: as §1
[9] = Tmax in Sprague-Dawley rat at 30 mg/kg, po; type: ADME, organism-based; design: dose 30 mg/kg, route oral; conditions: in vivo; how it was run: as §1
[10] = Oral bioavailability in Sprague-Dawley rat at 30 mg/kg, po; type: ADME, organism-based; conditions: in vivo; how it was run: as §1
[11] = Oral bioavailability in Sprague-Dawley rat at 10 mg/kg, po; conditions: in vivo

IC50 [1]: > 300 nM
SMILES: CCCCc1nc2c(C)cc(C)nc2n1Cc1ccc(-c2c(-c3nn[nH]n3)n(C)c(=O)c3ccccc23)cc1

IC50 [1]: 55 nM
SMILES: CCCc1nc2c(C)cc(C)nc2n1Cc1ccc(C2(C(C(=O)O)C(=O)O)CC(=O)c3ccccc32)cc1 (configuration not stated)

IC50 [1]: 139 nM
SMILES: CCCc1nc2c(C)cc(C)nc2n1Cc1ccc(C2(CC(=O)O)CC(=O)c3ccccc32)cc1 (configuration not stated)

IC50 [1]: > 300 nM
SMILES: CCc1nc2c(C)cc(C)nc2n1Cc1ccc(-c2c(-c3nn[nH]n3)n(C)c(=O)c3ccccc23)cc1

IC50 [1]: 7.7 nM | AUC [2]: 340 ng·h/mL | half-life [3]: 18 min
SMILES: CCCc1nc2c(C)cc(C)nc2n1Cc1ccc(-c2c(C(=O)O)c(Cl)nc3ccccc23)cc1

IC50 [1]: 6.9 nM | IC50 [4]: 8.9 nM | Papp A→B [5]: 0.1 ×10⁻⁶ cm/s | AUC [2]: 890 ng·h/mL | AUC [6]: 4400 ng·h/mL | half-life [3]: 40.8 min | half-life [7]: 60 min | Cmax [8]: 4200 ng/mL | Tmax [9]: 30 min | bioavailability [10]: 49%
SMILES: CCc1nc2c(C)cc(C)nc2n1Cc1ccc(-c2c(-c3nn[nH]n3)cnc3ccccc23)cc1

IC50 [1]: 11 nM | IC50 [4]: 33 nM
SMILES: CCCc1nc2c(C)cc(C)nc2n1Cc1ccc(C2=C(C(=O)O)C(C)(O)c3ccccc32)cc1 (configuration not stated)

IC50 [1]: 5.7 nM
SMILES: CCCc1nc2c(C)cc(C)nc2n1Cc1ccc(-c2c(C(=O)O)n(C)c(=O)c3ccccc23)cc1

IC50 [1]: 60 nM
SMILES: C=C1C(C(=O)O)=C(c2ccc(Cn3c(CCC)nc4c(C)cc(C)nc43)cc2)c2ccccc21

IC50 [1]: 131 nM
SMILES: CCCc1nc2c(C)cc(C)nc2n1Cc1ccc(C2=C(C(=O)NS(=O)(=O)c3ccccc3)C(=O)c3ccccc32)cc1

Papp A→B [5]: 1.15 ×10⁻⁶ cm/s | AUC [2]: 12400 ng·h/mL | AUC [6]: 74800 ng·h/mL | half-life [3]: 282 min | half-life [7]: 180 min | Cmax [8]: 27500 ng/mL | Tmax [9]: 30 min | bioavailability [10]: 60%
SMILES: CCCCc1nc(Cl)c(CO)n1Cc1ccc(-c2ccccc2-c2nn[nH]n2)cc1 [LOSARTAN]

IC50 [1]: 47 nM
SMILES: CCCc1nc2c(C)cc(C)nc2n1Cc1ccc(C2C(C(=O)O)=C(C)c3ccccc32)cc1 (configuration not stated)

IC50 [1]: 9 nM | IC50 [4]: 13 nM | AUC [2]: 500 ng·h/mL | half-life [3]: 19.8 min
SMILES: CCCc1nc2c(C)cc(C)nc2n1Cc1ccc(-c2c(C(=O)O)c(C)nc3ccccc23)cc1

IC50 [1]: 99 nM
SMILES: CCCc1nc2c(C)cc(C)nc2n1Cc1ccc(C2=C(C(=O)O)C(C)c3ccccc32)cc1 (configuration not stated)

IC50 [1]: 53 nM
SMILES: CCc1nc2c(C)cc(C)nc2n1Cc1ccc(C2=C(C(=O)O)C(=O)c3ccccc32)cc1

IC50 [1]: 4.2 nM | IC50 [4]: 3.3 nM | AUC [2]: 520 ng·h/mL | half-life [3]: 16.8 min
SMILES: CCCc1nc2c(C)cc(C)nc2n1Cc1ccc(-c2c(C(=O)O)c(N)nc3ccccc23)cc1

IC50 [1]: 6.2 nM | Papp A→B [5]: 0.01 ×10⁻⁶ cm/s
SMILES: CCCCc1nc2c(C)cc(C)nc2n1Cc1ccc(-c2c(C(=O)O)n(C)c(=O)c3ccccc23)cc1

IC50 [1]: 15 nM
SMILES: CCCc1nc2c(C)cc(C)nc2n1Cc1ccc(C2=C(C(=O)O)C(O)(CC)c3ccccc32)cc1 (configuration not stated)

IC50 [1]: 5.2 nM | IC50 [4]: 4.6 nM | Papp A→B [5]: 0.03 ×10⁻⁶ cm/s | AUC [2]: 630 ng·h/mL | half-life [3]: 13.2 min | bioavailability [11]: 0%
SMILES: CCc1nc2c(C)cc(C)nc2n1Cc1ccc(-c2c(C(=O)O)n(C)c(=O)c3ccccc23)cc1

IC50 [1]: 54 nM
SMILES: CCCc1nc2c(C)cc(C)nc2n1Cc1ccc(C2=C(C(=O)NS(C)(=O)=O)C(=O)c3ccccc32)cc1

IC50 [1]: > 300 nM
SMILES: CCCc1nc2c(C)cc(C)nc2n1Cc1ccc(-c2c(-c3nn[nH]n3)n(C)c(=O)c3ccccc23)cc1
